Assay results: ChEMBL document CHEMBL1133735, “Synthesis, in vitro anti-breast cancer activity, and intracellular decomposition of amino acid methyl ester and alkyl amide phosphoramidate monoesters of 3'-azido-3'-deoxythymidine (AZT)” (J Med Chem, 2000)

Experiments:
[1] = Partition coefficient (logP); type: physicochemical; conditions: octanol/water
Summary of the method: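 Octanol and water pre-equilibrated (shaken 6 h, stood overnight); ~0.5 mg compound added, shaken 1 h at room temperature, centrifuged 1 h at 1000 rpm, left 30 h to equilibrate. Each phase read by UV absorbance, concentration from extinction coefficients via Beer-Lambert using standard curves over 2-300 µM. Duplicate or triplicate; mean of two values within 15%.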

MCF7 [2] = assay: In vitro cytotoxic concentration required to reduce MCF-7 cell growth by 50%; type: functional; conditions: Homo sapiens
Summary of the method: (§1)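 MCF-7 cells kept in RPMI 1640 with 10% heat-inactivated FBS, penicillin and streptomycin; 5×10^4 to 6×10^4 cells per well dosed with compound in PBS at final 0.001, 0.01, 0.1, 1, 10 and 100 µM; 48 h at 37 °C, 10% CO2. Brief trypsin release, viable cells counted by trypan blue exclusion; triplicate, untreated wells as control. CC50 = concentration giving 50% growth reduction versus control.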

CCRF-CEM [3] = assay: Cytotoxic activity against CEM cell lines.; type: functional, Homo sapiens
CCRF-CEM [4] = assay: Tested for intracellular levels of AZT phosphate against CEM cell lines.; type: functional, Homo sapiens
Summary of the method: (§2)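 About 1.5×10^6 MCF-7 or 3×10^6 CEM cells exposed to 100 µM compound for 17 h, then medium removed. Phosphorylated fractions (phosphates plus phosphoramidate) dephosphorylated with potato acid phosphatase in potassium hydrogen phthalate buffer, 4 h at 37 °C, dried, reconstituted in FPIA buffer; AZT quantified by RIA and phosphorylated amounts extrapolated. Reported as pmol per million cells.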

MCF7 [5] = assay: Cytotoxic activity against MCF-7 cell lines.; type: functional, Homo sapiens; summary of the method: as §1
CCRF-CEM [6] = assay: Tested for intracellular levels of phosphoramidate against CEM cell lines.; type: functional, Homo sapiens; summary of the method: as §2
MCF7 [7] = assay: Tested for intracellular levels of phosphoramidate against MCF-7 cell lines.; type: functional, Homo sapiens; summary of the method: as §2
MCF7 [8] = assay: Tested for intracellular levels of AZT phosphate against MCF-7 cell lines.; type: functional, Homo sapiens; summary of the method: as §2

Structure (SMILES)	logP [1]	CC50 (MCF7 [2]) [µM]	also measured
COC(=O)[C@H](CC(C)C)NP(=O)(O)OC[C@H]1OC(n2cc(C)c(=O)[nH]c2=O)C[C@H]1N=[N+]=[N-] (stereo not given in full)	-1.5	> 100	
CNC(=O)[C@H](Cc1ccc(O)cc1)NP(=O)(O)OC[C@H]1OC(n2cc(C)c(=O)[nH]c2=O)C[C@H]1N=[N+]=[N-] (stereo not given in full)	-1.38	> 100	
Cc1cn(C2C[C@@H](N=[N+]=[N-])[C@@H](COP(=O)(O)N[C@@H](Cc3c[nH]c4ccccc34)C(=O)NC3CC3)O2)c(=O)[nH]c1=O (stereo not given in full)	-1.39	90	
Cc1cn(C2C[C@@H](N=[N+]=[N-])[C@@H](COP(=O)(O)N[C@@H](Cc3c[nH]c4ccccc34)C(=O)NC(C)C)O2)c(=O)[nH]c1=O (stereo not given in full)	-1.3	> 100	
CCNC(=O)[C@H](Cc1c[nH]c2ccccc12)NP(=O)(O)OC[C@H]1OC(n2cc(C)c(=O)[nH]c2=O)C[C@H]1N=[N+]=[N-] (stereo not given in full)	-1.53	> 100	
COC(=O)[C@H](Cc1ccc(O)cc1)NP(=O)(O)OC[C@H]1OC(n2cc(C)c(=O)[nH]c2=O)C[C@H]1N=[N+]=[N-] (stereo not given in full)	-1.59	10	
CNC(=O)[C@@H](Cc1c[nH]c2ccccc12)NP(=O)(O)OC[C@H]1OC(n2cc(C)c(=O)[nH]c2=O)C[C@H]1N=[N+]=[N-] (stereo not given in full)	-1.89	> 100	
CNC(=O)[C@@H](Cc1ccccc1)NP(=O)(O)OC[C@H]1OC(n2cc(C)c(=O)[nH]c2=O)C[C@H]1N=[N+]=[N-] (stereo not given in full)	-1.7	> 100	
COC(=O)[C@@H](NP(=O)(O)OC[C@H]1OC(n2cc(C)c(=O)[nH]c2=O)C[C@H]1N=[N+]=[N-])C(C)C (stereo not given in full)	-1.56	6	
Cc1cn(C2C[C@@H](N=[N+]=[N-])[C@@H](COP(=O)(O)N[C@@H](Cc3c[nH]c4ccccc34)C(=O)NC3CCCCC3)O2)c(=O)[nH]c1=O (stereo not given in full)	-0.914	16	
CNC(=O)[C@H](C)NP(=O)(O)OC[C@H]1OC(n2cc(C)c(=O)[nH]c2=O)C[C@H]1N=[N+]=[N-] (stereo not given in full)	-1.21	> 100	
CNC(=O)[C@H](CC(C)C)NP(=O)(O)OC[C@H]1OC(n2cc(C)c(=O)[nH]c2=O)C[C@H]1N=[N+]=[N-] (stereo not given in full)	-1.52	> 100	
CNC(=O)[C@@H](NP(=O)(O)OC[C@H]1OC(n2cc(C)c(=O)[nH]c2=O)C[C@H]1N=[N+]=[N-])C(C)C (stereo not given in full)	-1.64	2.2	
COC(=O)[C@H](C)NP(=O)(O)OC[C@H]1OC(n2cc(C)c(=O)[nH]c2=O)C[C@H]1N=[N+]=[N-] (stereo not given in full)	-1.25	5.8	
CNC(=O)[C@H](Cc1c[nH]c2ccccc12)NP(=O)(O)OC[C@H]1OC(n2cc(C)c(=O)[nH]c2=O)C[C@H]1N=[N+]=[N-] (stereo not given in full)	-1.38	0.016	
COC(=O)CNP(=O)(O)OC[C@H]1OC(n2cc(C)c(=O)[nH]c2=O)C[C@H]1N=[N+]=[N-] (stereo not given in full)	-1.24	> 100	
CNC(=O)[C@H](Cc1ccccc1)NP(=O)(O)OC[C@H]1OC(n2cc(C)c(=O)[nH]c2=O)C[C@H]1N=[N+]=[N-] (stereo not given in full)	-1.49	1.4	
COC(=O)[C@@H](Cc1ccccc1)NP(=O)(O)OC[C@H]1O[C@@H](n2cc(C)c(=O)[nH]c2=O)C[C@@H]1N=[N+]=[N-]	-1.33	> 100	
COC(=O)[C@H](Cc1ccccc1)NP(=O)(O)OC[C@H]1O[C@@H](n2cc(C)c(=O)[nH]c2=O)C[C@@H]1N=[N+]=[N-]	-1.84	0.4	Cytotoxicity (CCRF-CEM [3]): >100 µM; Amount (CCRF-CEM [4]): 120.7 pM (10e6*cells)-1; Cytotoxicity (MCF7 [5]): 0.4 µM; Amount (CCRF-CEM [6]): 7.8 pM (10e6*cells)-1; Amount (MCF7 [7]): 295 pM (10e6*cells)-1; Amount (MCF7 [8]): 221 pM (10e6*cells)-1
COC(=O)[C@@H](Cc1c[nH]c2ccccc12)NP(=O)(O)OC[C@H]1O[C@@H](n2cc(C)c(=O)[nH]c2=O)C[C@@H]1N=[N+]=[N-]	-1.36	> 100	
COC(=O)[C@H](Cc1c[nH]c2ccccc12)NP(=O)(O)OC[C@H]1O[C@@H](n2cc(C)c(=O)[nH]c2=O)C[C@@H]1N=[N+]=[N-]	-0.686	0.059	Cytotoxicity (CCRF-CEM [3]): >100 µM; Amount (CCRF-CEM [4]): 115.8 pM (10e6*cells)-1; Cytotoxicity (MCF7 [5]): 0.059 µM; Amount (CCRF-CEM [6]): 14.6 pM (10e6*cells)-1; Amount (MCF7 [7]): 213.6 pM (10e6*cells)-1; Amount (MCF7 [8]): 196.5 pM (10e6*cells)-1
CNC(=O)CNP(=O)(O)OC[C@H]1O[C@@H](n2cc(C)c(=O)[nH]c2=O)C[C@@H]1N=[N+]=[N-]	-1.15	5	
Cc1cn([C@H]2C[C@H](N=[N+]=[N-])[C@@H](CO)O2)c(=O)[nH]c1=O [ZIDOVUDINE]			Cytotoxicity (CCRF-CEM [3]): 14.3 µM; Amount (CCRF-CEM [4]): 810.9 pM (10e6*cells)-1; Cytotoxicity (MCF7 [5]): 0.008 µM; Amount (MCF7 [8]): 2658.4 pM (10e6*cells)-1
